Measurements taken from ChEMBL document CHEMBL3045045, “Antifungal activity of CHE-23C, a dimeric sesquiterpene from Chloranthus henryi” (2009).
In brackets after ≈: the same amount, converted by molar mass.

Experiments:
Type in all cases: functional
Botrytis cinerea [1] = assay: Antifungal activity against Botryotinia fuckeliana infected in compound pre-treated tomato plant seedlings assessed as tomato gray mold disease control efficacy at 5 ug/mL measured 3 days post fungus inoculation under greenhouse conditions
Botrytis cinerea [2] = assay: Antifungal activity against Botryotinia fuckeliana infected in compound pre-treated tomato plant seedlings assessed as tomato gray mold disease control efficacy at 50 ug/mL measured 3 days post fungus inoculation under greenhouse conditions
Blumeria hordei [3] = assay: Antifungal activity against Blumeria graminis f. sp. hordei infected compound pre-treated barley plant seedlings assessed as barley powdery mildew disease control efficacy at 1 ug/mL under greenhouse conditions
Procedure, shortened: (§1)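 Barley or wheat seedlings sprayed to runoff with compound in 1% Tween 20 containing water/DMSO (99:1); controls got Tween 20 with 1% DMSO; left 24 h before inoculation; greenhouse. Pots in randomized complete block, three replicates; infected leaf area averaged and converted to % control = 100×[(A−B)/A] versus Tween-only plants.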

Blumeria hordei [4] = assay: Antifungal activity against Blumeria graminis f. sp. hordei infected compound pre-treated barley plant seedlings assessed as barley powdery mildew disease control efficacy at 100 ug/mL under greenhouse conditions; procedure, shortened: as §1
Puccinia recondita [5] = assay: Antifungal activity against Puccinia recondita infected compound pre-treated wheat plant seedlings assessed as wheat leaf rust disease control efficacy at 20 ug/mL under greenhouse conditions; procedure, shortened: as §1
Puccinia recondita [6] = assay: Antifungal activity against Puccinia recondita infected compound pre-treated wheat plant seedlings assessed as wheat leaf rust disease control efficacy at 50 ug/mL under greenhouse conditions; procedure, shortened: as §1
Corticium [7] = assay: Antifungal activity against Corticium sasaki infected compound pre-treated rice plant seedlings through soil application of fungus assessed as rice sheath blight disease control efficacy at 5 ug/mL under greenhouse conditions
Procedure, shortened: (§2)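 Rice seedlings at fourth-leaf stage sprayed to runoff with compound in 1% Tween 20 (water/DMSO 99:1), left 24 h, then inoculated by adding 7-day-old C. sasaki cultures to soil. Greenhouse; three replicates, randomized complete block; % control = 100×[(A−B)/A] from infected sheath area relative to Tween 20/1% DMSO-treated plants.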

Corticium [8] = assay: Antifungal activity against Corticium sasaki infected compound pre-treated rice plant seedlings through soil application of fungus assessed as rice sheath blight disease control efficacy at 50 ug/mL under greenhouse conditions; procedure, shortened: as §2
Phytophthora infestans [9] = assay: Antifungal activity against Phytophthora infestans infected compound pre-treated tomato plant seedlings assessed as tomato late blight disease control efficacy at 2 ug/mL measured after 2 days under greenhouse conditions
Procedure, shortened: (§3)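 Tomato seedlings at second-leaf stage sprayed to runoff with compound in 1% Tween 20 (water/DMSO 99:1), left 24 h, then sprayed with P. infestans zoospore suspension (5 × 10^4 sporangia/mL). Held 1 day at 20 C, 100% RH, then 2 days in growth chamber. Three replicates, randomized blocks; % control from infected area versus Tween 20/1% DMSO controls.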

Phytophthora infestans [10] = assay: Antifungal activity against Phytophthora infestans infected compound pre-treated tomato plant seedlings assessed as tomato late blight disease control efficacy at 10 ug/mL measured after 2 days under greenhouse conditions; procedure, shortened: as §3
Pichia kudriavzevii = assay: Antifungal activity against Pichia kudriavzevii ATCC 42720 after 48 to 72 hr by agar dilution method
Phytophthora infestans [11] = assay: Antifungal activity against Phytophthora infestans infected compound pre-treated tomato plant seedlings assessed as tomato late blight disease control efficacy at 100 ug/mL measured after 2 days under greenhouse conditions; procedure, shortened: as §3
Botrytis cinerea [12] = assay: Antifungal activity against Botryotinia fuckeliana infected in compound pre-treated tomato plant seedlings assessed as tomato gray mold disease control efficacy at 11 ug/mL measured 3 days post fungus inoculation under greenhouse conditions
Procedure, shortened: (§4)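 Tomato seedlings were sprayed to runoff with compound in 1% Tween 20 containing 1% DMSO; controls got Tween 20 with 1% DMSO. After 24 h, second-leaf-stage plants were sprayed with B. cinerea spores (10^6/mL) and kept dark at 20 C, 100% RH. Infected leaf area was scored 3 days post-inoculation. Three replicates in randomized complete blocks; % control = 100 × (A−B)/A against the Tween-only control.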

Botrytis cinerea [13] = assay: Antifungal activity against Botryotinia fuckeliana infected in compound pre-treated tomato plant seedlings assessed as tomato gray mold disease control efficacy at 33 ug/mL measured 3 days post fungus inoculation under greenhouse conditions; procedure, shortened: as §4
Alternaria kikuchiana = assay: Antifungal activity against Alternaria kikuchiana after 48 to 72 hr by agar dilution method
Procedure, shortened: (§5)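 Agar dilution MIC on field-isolate phytopathogens. Compound in DMSO added to molten potato dextrose agar at 0.25-128 μg/mL (2-fold serial dilution). Inocula were 5 mm mycelial disks cut from actively growing colony margins after 3-7 days at 20-25 C. Plates were incubated at 20-25 C for 24-72 h. MIC is the lowest concentration giving complete growth inhibition versus a no-compound control. Run three times.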

Pyricularia grisea [14] = assay: Antifungal activity against Magnaporthe grisea infected compound pre-treated rice plant seedlings assessed as rice blast disease control efficacy at 33 ug/mL under greenhouse conditions
Procedure, shortened: (§6)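 Rice seedlings at third-leaf stage sprayed to runoff with compound in 1% Tween 20 (water/DMSO 99:1), left 24 h, then sprayed with M. grisea spores (5 × 10^5 spores/mL). Greenhouse; randomized complete block, three replicates; % control = 100×[(A−B)/A] from infected leaf area versus Tween 20/1% DMSO controls.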

Puccinia recondita [15] = assay: Antifungal activity against Puccinia recondita infected compound pre-treated wheat plant seedlings assessed as wheat leaf rust disease control efficacy at 100 ug/mL under greenhouse conditions
Procedure, shortened: (§7)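 Greenhouse protective assay. Seedlings were sprayed to runoff with compound in 1% Tween 20 containing 1% DMSO; controls got Tween 20 with 1% DMSO. Plants stood 24 h before pathogen inoculation. Infected leaf area was scored. Three replicates in randomized complete blocks; % control = 100 × (A−B)/A against the Tween-only control; means compared by LSD at P = 0.05.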

Corticium [16] = assay: Antifungal activity against Corticium sasaki infected compound pre-treated rice plant seedlings through soil application of fungus assessed as rice sheath blight disease control efficacy at 11 ug/mL under greenhouse conditions
Procedure, shortened: (§8)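 Rice seedlings were sprayed to runoff with compound in 1% Tween 20 containing 1% DMSO; controls got Tween 20 with 1% DMSO. After 24 h, fourth-leaf-stage plants were inoculated by adding 7-day-old C. sasaki cultures to the soil. Infected sheath area was scored. Three replicates in randomized complete blocks; % control = 100 × (A−B)/A against the Tween-only control.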

Candida albicans [17] = assay: Antifungal activity against Candida albicans ATCC 10231 after 48 to 72 hr by agar dilution method
Botrytis cinerea [18] = assay: Antifungal activity against Botryotinia fuckeliana infected in compound pre-treated tomato plant seedlings assessed as tomato gray mold disease control efficacy at 100 ug/mL measured 3 days post fungus inoculation under greenhouse conditions; procedure, shortened: as §4
Corticium [19] = assay: Antifungal activity against Corticium sasaki infected compound pre-treated rice plant seedlings through soil application of fungus assessed as rice sheath blight disease control efficacy at 100 ug/mL under greenhouse conditions; procedure, shortened: as §8
Pyricularia grisea [20] = assay: Antifungal activity against Magnaporthe grisea infected compound pre-treated rice plant seedlings assessed as rice blast disease control efficacy at 100 ug/mL under greenhouse conditions; procedure, shortened: as §6
Pyricularia grisea [21] = assay: Antifungal activity against Magnaporthe grisea infected compound pre-treated rice plant seedlings assessed as rice blast disease control efficacy at 11 ug/mL under greenhouse conditions; procedure, shortened: as §6
Pyricularia grisea [22] = assay: Antifungal activity against Magnaporthe grisea after 48 to 72 hr by agar dilution method
Procedure, shortened: (§9)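 Agar dilution: DMSO stock added to molten medium (potato dextrose agar, or V-8 juice agar) at 0.25–128 μg/mL, 2-fold series. Inoculum was 5 mm mycelial disks from actively growing colony margins pre-grown 3–7 days at 20–25 C. Plates incubated 20–25 C for 24–72 h. MIC = lowest concentration giving complete growth inhibition versus compound-free plate; three repeats.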

Candida albicans [23] = assay: Antifungal activity against Candida albicans isolate A207 after 48 to 72 hr by agar dilution method
Fusarium oxysporum = assay: Antifungal activity against Fusarium oxysporum after 48 to 72 hr by agar dilution method; procedure, shortened: as §5
Rhizoctonia solani = assay: Antifungal activity against Rhizoctonia solani after 48 to 72 hr by agar dilution method; procedure, shortened: as §5
Cryptococcus neoformans = assay: Antifungal activity against Cryptococcus neoformans ATCC 36556 after 48 to 72 hr […]
Colletotrichum lagenaria = assay: Antifungal activity against Colletotrichum lagenaria after 48 to 72 hr by agar dilution method; procedure, shortened: as §5
Corticium [24] = assay: Antifungal activity against Corticium sasaki infected compound pre-treated rice plant seedlings through soil application of fungus assessed as rice sheath blight disease control efficacy at 33 ug/mL under greenhouse conditions; procedure, shortened: as §8
Phytophthora infestans [25] = assay: Antifungal activity against Phytophthora infestans infected compound pre-treated tomato plant seedlings assessed as tomato late blight disease control efficacy at 33 ug/mL measured after 2 days under greenhouse conditions; procedure, shortened: as §3
Clavispora lusitaniae = assay: Antifungal activity against Clavispora lusitaniae ATCC 6258 after 48 to 72 hr by agar dilution method
Globisporangium ultimum = assay: Antifungal activity against Pythium ultimum after 48 to 72 hr by agar dilution method; procedure, shortened: as §5
Candida tropicalis = assay: Antifungal activity against Candida tropicalis ATCC 13803 after 48 to 72 hr by agar dilution method
Phytophthora infestans [26] = assay: Antifungal activity against Phytophthora infestans after 48 to 72 hr by agar dilution method; procedure, shortened: as §9
Puccinia recondita [27] = assay: Antifungal activity against Puccinia recondita infected compound pre-treated wheat plant seedlings assessed as wheat leaf rust disease control efficacy at 33 ug/mL under greenhouse conditions; procedure, shortened: as §7
Blumeria hordei [28] = assay: Antifungal activity against Blumeria graminis f. sp. hordei infected compound pre-treated barley plant seedlings assessed as barley powdery mildew disease control efficacy at 11 ug/mL under greenhouse conditions; procedure, shortened: as §7
Botrytis cinerea [29] = assay: Antifungal activity against Botryotinia fuckeliana after 48 to 72 hr by agar dilution method; procedure, shortened: as §5
Puccinia recondita [30] = assay: Antifungal activity against Puccinia recondita infected compound pre-treated wheat plant seedlings assessed as wheat leaf rust disease control efficacy at 11 ug/mL under greenhouse conditions; procedure, shortened: as §7
Blumeria hordei [31] = assay: Antifungal activity against Blumeria graminis f. sp. hordei infected compound pre-treated barley plant seedlings assessed as barley powdery mildew disease control efficacy at 33 ug/mL under greenhouse conditions; procedure, shortened: as §7
Phytophthora infestans [32] = assay: Antifungal activity against Phytophthora infestans infected compound pre-treated tomato plant seedlings assessed as tomato late blight disease control efficacy at 11 ug/mL measured after 2 days under greenhouse conditions; procedure, shortened: as §3
Phytophthora infestans [33] = assay: Antifungal activity against Phytophthora infestans infected compound pre-treated tomato plant seedlings assessed as tomato late blight disease control efficacy at 50 ug/mL measured after 2 days under greenhouse conditions; procedure, shortened: as §3

Structure (SMILES): N#Cc1c[nH]cc1-c1cccc2c1OC(F)(F)O2 [FLUDIOXONIL]
- Efficacy (Botrytis cinerea [1]): 82%
- Efficacy (Botrytis cinerea [2]): 100%

Structure (SMILES): CCCCNC(=O)n1c(NC(=O)OC)nc2ccccc21 [BENOMYL]
- Efficacy (Blumeria hordei [3]): 90%
- Efficacy (Blumeria hordei [4]): 100%

Structure (SMILES): CC1=C(C(=O)Nc2ccccc2)SCCO1 [CARBOXIN]
- Efficacy (Puccinia recondita [5]): 43%
- Efficacy (Puccinia recondita [6]): 100%

Structure (SMILES): OCC1=C[C@H](N[C@H]2C[C@H](CO)[C@@H](O[C@@H]3O[C@H](CO)[C@@H](O)[C@H](O)[C@H]3O)[C@H](O)[C@H]2O)[C@H](O)[C@@H](O)[C@@H]1O [VALIDAMYCIN]
- Efficacy (Corticium [7]): 75%
- Efficacy (Corticium [8]): 100%

Structure (SMILES): COc1ccc(C(=CC(=O)N2CCOCC2)c2ccc(Cl)cc2)cc1OC [DIMETHOMORPH]
- Efficacy (Phytophthora infestans [9]): 64%
- Efficacy (Phytophthora infestans [10]): 100%

Structure (SMILES): C/C=C(\C)C(=O)OC[C@]1(O)[C@H]2C[C@H]2[C@]2(C)[C@@H]3CC4=C5[C@H](/C(=C(/C)C(=O)OC)C(=O)[C@H](O)[C@@]5(C)[C@@H]5C[C@H]45)[C@@]34OC(=O)C(COC(C)=O)=C4C[C@@H]12
- MIC (Pichia kudriavzevii): 128 µg/mL (≈ 189 µM)
- Efficacy (Phytophthora infestans [11]): 93%
- Efficacy (Botrytis cinerea [12]): 7.2%
- Efficacy (Botrytis cinerea [13]): 14%
- MIC (Alternaria kikuchiana): 8 µg/mL (≈ 11.8 µM)
- Efficacy (Pyricularia grisea [14]): 50%
- Efficacy (Puccinia recondita [15]): 100%
- Efficacy (Corticium [16]): 50%
- MIC (Candida albicans [17]): 64 µg/mL (≈ 94.6 µM)
- Efficacy (Botrytis cinerea [18]): 36%
- Efficacy (Corticium [19]): 69%
- Efficacy (Pyricularia grisea [20]): 72%
- Efficacy (Pyricularia grisea [21]): 67%
- MIC (Pyricularia grisea [22]): 4 µg/mL (≈ 5.91 µM)
- MIC (Candida albicans [23]): 8 µg/mL (≈ 11.8 µM)
- MIC (Fusarium oxysporum): 16 µg/mL (≈ 23.6 µM)
- MIC (Rhizoctonia solani): 16 µg/mL (≈ 23.6 µM)
- MIC (Cryptococcus neoformans): 16 µg/mL (≈ 23.6 µM)
- MIC (Colletotrichum lagenaria): 8 µg/mL (≈ 11.8 µM)
- Efficacy (Blumeria hordei [4]): 17%
- Efficacy (Corticium [24]): 50%
- Efficacy (Phytophthora infestans [25]): 91%
- MIC (Clavispora lusitaniae): 128 µg/mL (≈ 189 µM)
- MIC (Globisporangium ultimum): 1 µg/mL (≈ 1.48 µM)
- MIC (Candida tropicalis): > 128 µg/mL
- MIC (Phytophthora infestans [26]): 32 µg/mL (≈ 47.3 µM)
- Efficacy (Puccinia recondita [27]): 87%
- Efficacy (Blumeria hordei [28]): 0%
- MIC (Botrytis cinerea [29]): 8 µg/mL (≈ 11.8 µM)
- Efficacy (Puccinia recondita [30]): 80%
- Efficacy (Blumeria hordei [31]): 0%
- Efficacy (Phytophthora infestans [32]): 29%

Structure (SMILES): N#Cc1c(Cl)c(Cl)c(Cl)c(C#N)c1Cl [CHLOROTHALONIL]
- Efficacy (Phytophthora infestans [11]): 100%
- Efficacy (Phytophthora infestans [33]): 94%
